In ChEMBL document CHEMBL1833940, “Discovery of 3-(2,6-dichloro-3,5-dimethoxy-phenyl)-1-{6-[4-(4-ethyl-piperazin-1-yl)-phenylamino]-pyrimidin-4-yl}-1-methyl-urea (NVP-BGJ398), a potent and selective inhibitor of the fibroblast growth factor receptor family of receptor tyrosine kinase” (J Med Chem, 2011):
Activity calls are given as the source filed them. The rule behind the calls is not given here.

Legend:
HT1197 = assay: Antiproliferative activity against human HT1197 cells after 72 hrs; type: functional, cell-based; settings: HT1197, 72 h
Method in brief: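 Bladder cancer lines from ATCC or DSMZ were seeded in 96-well plates (RT4, RT112 at 8500 cells/well; others at 5000 cells/well) in growth medium. Compound dilutions or DMSO were added 24 h later and incubated 72 h. Cells were fixed with glutaraldehyde, stained with 0.05% methylene blue and eluted with 3% HCl, then OD650 nm was read.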

[1] = Half life in plasma of RT112/luc1 cells implanted athymic nude mouse at 20 mg/kg, po by LC/MS/MS analysis; type: ADME, organism-based; design: dose 20 mg/kg, route oral
Method in brief: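 Female athymic nude mice carried subcutaneous RT112/luc1 tumors (5 × 10^6 cells in HBSS with 50% Matrigel, right flank; about 300–400 mm3). Dosed by oral gavage at 20 mg/kg as a suspension in PEG300/D5W (2:1, v/v). Groups (n = 4) were sacrificed at 0.083–24 h.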

[2] = biological target: MAP kinase-interacting serine/threonine-protein kinase 1 (Homo sapiens, UniProt Q9BUB5); assay: Inhibition of recombinant MNK1
Method in brief: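 Purified recombinant kinases under optimized conditions with peptide substrates. ATP was set at each kinase's Km. Phosphorylation was read by microfluidic mobility-shift separation of substrate and product; IC50 determined.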

[3] = Apparent terminal half life in Wistar rat at 10 mg/kg, po by LC-MS/MS analysis; type: ADME, organism-based; design: dose 10 mg/kg, route oral; settings: in vivo, read-out: t1/2 lambda z (converted)
Method in brief: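 Female Wistar rats. IV: 5 mg/kg into the femoral vein as a solution in NMP/PEG200 (1:9, v/v). Oral: monophosphate salt at 10 mg/kg (free base equivalents) as a solution in acetic acid–acetate buffer pH 4.6/PEG300. Plasma was taken by sublingual bleeding at 0.083–24 h, from staggered groups (n = 4) or one sequentially bled group. Assayed by LC-MS/MS (LOQ 10 ng/mL); noncompartmental analysis.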

Rattus norvegicus = assay: Inhibition of FGFR autophosphorylation in RT112 tumour bearing nude Rowett rat assessed as decrease in pMAPK concentration at 8.51 mg/kg, po administered as a single dose after 16 hrs by Western blot analysis; type: functional, organism-based; design: dose 8.51 mg/kg
Method in brief: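 RT112 subcutaneous xenografts in female nude Rowett rats (n = 4). Single oral gavage of the monophosphate salt at 4.25 or 8.51 mg/kg (free base equivalents) in acetic acid–acetate buffer pH 4.6/PEG300 (1:1). Tumors were collected at time points up to 24 h, frozen, homogenized and lysed. Western blots probed pFRS2(Tyr196) and pMAPK, with total FRS2, total MAPK or β-tubulin as loading controls.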

[4] = biological target: MAP kinase-activated protein kinase 2 (Homo sapiens, UniProt P49137); assay: Inhibition of recombinant MK2
Method in brief: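 Purified recombinant kinases with peptide substrates and ATP at each kinase's Km. Read-out was microfluidic mobility shift.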

[5] = biological target: Proto-oncogene tyrosine-protein kinase Src (Homo sapiens, UniProt P12931); assay: Inhibition of recombinant SRC
Method in brief: (§1)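 Purified recombinant kinases were tested under optimized conditions with peptide substrates. ATP was set at each kinase's Km. Phosphorylation was read out by microfluidic mobility shift, and IC50 values were determined.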

Mus musculus = assay: Toxicity in athymic nude mouse xenografted with human RT112 cells assessed as weight loss at 10 mg/kg, po administered for 12 days; type: organism-based, RT-112; design: dose 10 mg/kg, route oral; settings: in vivo, 288 h
Method in brief: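 Female athymic nude mice carried orthotopic RT112/luc1 bladder tumors. Starting 14 days after inoculation, they were dosed orally at 0, 10 or 30 mg/kg/qd for 12 days as a suspension in PEG300/D5W (2:1). Body weight was recorded during treatment. Data are means ± SEM; ANOVA with Dunnett's test versus vehicle.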

RT-112 = assay: Antitumor activity against human RT112 cells xenografted in nude rowett rat assessed as tumor regression at 15 mg/kg, po qd administered for 20 days; type: functional
Method in brief: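 Female nude Rowett rats aged 6–9 weeks were given 1×10^6 RT112 cells subcutaneously in HBSS/50% Matrigel. Treatment began at about 100 mm3 mean tumor volume (n = 8): monophosphate salt in acetate buffer pH 4.6/PEG300 (1:1) by gavage, 5 mL/kg, at 5, 10, 15 mg/kg/qd free base for 20 days. Tumors were measured by caliper (L×W×H×π/6). Readouts were T/C and % regression from start volume.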

[6] = Half life in tumor of RT112/luc1 cells implanted athymic nude mouse at 20 mg/kg, po by LC/MS/MS analysis; type: ADME, organism-based, Neoplasm; design: dose 20 mg/kg, route oral
Method in brief: (§2)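 Female athymic nude mice carried subcutaneous RT112/luc1 tumors (5×10^6 cells, 50% Matrigel; about 300–400 mm3). Dosing was either 5 mg/kg iv by tail vein in NMP/PEG200 (1:9) or 20 mg/kg oral suspension in PEG300/D5W (2:1). Groups of mice (n = 4) were sacrificed at 0.083–24 h. Plasma and tumor levels were measured by LC-MS/MS (LOQ 5 ng/mL, 10 ng/g).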

Tumour [7] = assay: Dose normalized AUC in tumor of RT112/luc1 cells implanted athymic nude mouse at 20 mg/kg, po by LC/MS/MS analysis; type: ADME, organism-based, Neoplasm; design: dose 20 mg/kg, route oral; settings: in vivo; method in brief: as §2
Tumour [8] = assay: Drug uptake in tumor of nude rowett rat bearing human RT112 cells at 4.25 mg/kg, po administered as a single dose after 16 hrs by LC-MS/MS analysis; type: ADME, organism-based, Neoplasm, RT-112; design: dose 4.25 mg/kg, route oral; settings: in vivo
Method in brief: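 Nude Rowett rats bearing subcutaneous RT112 tumors (n = 4) received a single gavage of monophosphate salt at 4.25 or 8.51 mg/kg free base in acetate buffer pH 4.6/PEG300. Tumors were collected at intervals after dosing, frozen and homogenized in an equal volume of ice-cold PBS. Compound levels were measured by LC-MS/MS (LOQ 3 ng/mL).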

[9] = Half life in tumor of RT112/luc1 cells implanted in athymic nude mouse at 5 mg/kg, iv by LC/MS/MS analysis; type: ADME, organism-based, Neoplasm; design: dose 5 mg/kg, route intravenous; method in brief: as §2
[10] = biological target: Proto-oncogene tyrosine-protein kinase receptor Ret (Homo sapiens, UniProt P07949); assay: Inhibition of recombinant RET; method in brief: as §1
Proto-oncogene tyrosine-protein kinase receptor Ret, sequence (P07949 whole entry): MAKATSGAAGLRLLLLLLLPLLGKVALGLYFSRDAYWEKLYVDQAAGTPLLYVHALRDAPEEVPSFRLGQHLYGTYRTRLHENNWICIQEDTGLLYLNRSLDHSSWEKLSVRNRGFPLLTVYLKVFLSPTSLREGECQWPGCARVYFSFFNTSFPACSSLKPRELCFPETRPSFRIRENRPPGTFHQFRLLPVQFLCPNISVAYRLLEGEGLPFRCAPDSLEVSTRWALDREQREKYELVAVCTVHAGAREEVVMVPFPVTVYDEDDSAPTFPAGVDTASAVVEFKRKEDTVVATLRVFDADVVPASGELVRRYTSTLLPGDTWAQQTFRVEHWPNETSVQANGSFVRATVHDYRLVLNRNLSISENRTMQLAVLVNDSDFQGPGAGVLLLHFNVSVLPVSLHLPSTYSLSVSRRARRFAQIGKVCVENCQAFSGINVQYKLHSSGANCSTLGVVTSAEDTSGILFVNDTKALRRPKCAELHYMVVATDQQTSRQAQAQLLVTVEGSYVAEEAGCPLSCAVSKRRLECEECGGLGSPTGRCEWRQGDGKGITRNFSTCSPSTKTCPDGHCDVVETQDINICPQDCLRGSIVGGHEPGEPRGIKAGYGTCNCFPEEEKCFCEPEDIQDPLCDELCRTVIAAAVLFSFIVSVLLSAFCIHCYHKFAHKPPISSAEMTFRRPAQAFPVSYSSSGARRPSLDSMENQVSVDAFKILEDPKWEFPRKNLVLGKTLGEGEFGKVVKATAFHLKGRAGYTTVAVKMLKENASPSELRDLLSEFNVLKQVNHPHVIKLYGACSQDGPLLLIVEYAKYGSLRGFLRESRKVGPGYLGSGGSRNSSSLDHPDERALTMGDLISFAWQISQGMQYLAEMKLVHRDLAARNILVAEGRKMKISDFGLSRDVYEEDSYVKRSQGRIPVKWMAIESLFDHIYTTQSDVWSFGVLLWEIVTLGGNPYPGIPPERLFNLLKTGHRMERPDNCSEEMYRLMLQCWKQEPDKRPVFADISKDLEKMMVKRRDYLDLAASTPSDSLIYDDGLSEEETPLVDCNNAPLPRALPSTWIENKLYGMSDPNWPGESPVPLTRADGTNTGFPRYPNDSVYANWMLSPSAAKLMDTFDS

MAP kinase-interacting serine/threonine-protein kinase 1, sequence (Q9BUB5 whole entry): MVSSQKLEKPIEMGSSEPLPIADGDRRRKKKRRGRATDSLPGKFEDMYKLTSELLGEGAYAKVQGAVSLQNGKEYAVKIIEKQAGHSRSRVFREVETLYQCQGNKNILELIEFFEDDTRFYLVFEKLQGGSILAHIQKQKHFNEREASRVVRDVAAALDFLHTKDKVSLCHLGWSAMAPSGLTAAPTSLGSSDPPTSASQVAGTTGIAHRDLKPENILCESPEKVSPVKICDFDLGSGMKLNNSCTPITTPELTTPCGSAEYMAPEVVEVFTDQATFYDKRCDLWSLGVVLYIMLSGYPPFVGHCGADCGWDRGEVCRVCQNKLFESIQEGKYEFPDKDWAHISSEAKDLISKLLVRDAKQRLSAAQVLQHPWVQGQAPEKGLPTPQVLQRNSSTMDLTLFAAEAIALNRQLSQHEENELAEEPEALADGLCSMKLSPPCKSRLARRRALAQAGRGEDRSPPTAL
Proto-oncogene tyrosine-protein kinase Src, sequence (P12931 2-536 limits assumed): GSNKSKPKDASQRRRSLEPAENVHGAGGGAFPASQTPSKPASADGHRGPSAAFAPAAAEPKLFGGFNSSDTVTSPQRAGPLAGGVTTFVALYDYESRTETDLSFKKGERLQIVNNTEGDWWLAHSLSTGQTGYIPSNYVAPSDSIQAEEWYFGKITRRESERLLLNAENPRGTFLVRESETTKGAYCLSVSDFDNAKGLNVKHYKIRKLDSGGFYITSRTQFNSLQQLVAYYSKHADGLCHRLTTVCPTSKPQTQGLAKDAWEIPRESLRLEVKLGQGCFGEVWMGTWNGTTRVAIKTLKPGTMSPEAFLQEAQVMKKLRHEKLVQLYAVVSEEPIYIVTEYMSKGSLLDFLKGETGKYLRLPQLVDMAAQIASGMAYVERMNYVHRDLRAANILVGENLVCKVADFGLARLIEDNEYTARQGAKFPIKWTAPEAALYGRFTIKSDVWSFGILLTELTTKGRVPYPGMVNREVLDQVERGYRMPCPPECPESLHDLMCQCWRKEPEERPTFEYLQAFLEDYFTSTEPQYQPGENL
MAP kinase-activated protein kinase 2, sequence (P49137 whole entry): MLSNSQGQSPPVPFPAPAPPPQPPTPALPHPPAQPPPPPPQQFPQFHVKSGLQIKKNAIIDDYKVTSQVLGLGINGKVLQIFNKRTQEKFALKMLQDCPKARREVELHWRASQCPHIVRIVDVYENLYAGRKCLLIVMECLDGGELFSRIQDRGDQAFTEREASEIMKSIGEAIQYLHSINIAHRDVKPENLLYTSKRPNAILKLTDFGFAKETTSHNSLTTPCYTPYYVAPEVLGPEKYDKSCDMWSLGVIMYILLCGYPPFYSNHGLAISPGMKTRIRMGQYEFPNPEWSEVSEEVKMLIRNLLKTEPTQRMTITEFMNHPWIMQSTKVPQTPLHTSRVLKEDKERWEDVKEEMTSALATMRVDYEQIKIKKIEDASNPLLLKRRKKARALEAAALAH

half-life [1]: 258 min | IC50 [2]: > 10 µM | half-life [3]: 288 min | IC50 [4]: > 10 µM | IC50 [5]: > 10 µM | half-life [6]: 780 min | AUC/dose (Tumour [7]): 1.85 nmol·h/g | Drug uptake (Tumour [8]): 0.3 nmol/g | half-life [9]: 402 min | IC50 [10]: > 10 µM
SMILES: CCN1CCN(c2ccc(Nc3cc(N(C)C(=O)Nc4c(Cl)c(OC)cc(OC)c4Cl)ncn3)cc2)CC1.O=P(O)(O)O [INFIGRATINIB PHOSPHATE]
IC50 (HT1197): 1160 nM | inhibition (Rattus norvegicus): Active | Activity (Mus musculus): Non-toxic | Activity (RT-112): 73%
